Laboratory results: ChEMBL document CHEMBL4831479, “Discovery of Novel Thiophene-arylamide Derivatives as DprE1 Inhibitors with Potent Antimycobacterial Activities” (J Med Chem, 2021)
≈ marks a conversion by molar mass, not a printed value.

Tests used:
[1] = tested on: Mycobacterium tuberculosis; assay: Antitubercular activity against Mycobacterium tuberculosis H37Rv assessed as bacterial growth inhibition incubated for 7 days by microplate Alamar blue assay; assay type: functional; settings: 168 h, time 7 day
In short: (§1)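 MABA: H37Rv or clinical isolates grown to late log phase in 7H9 with 0.2% glycerol, 0.05% Tween 80, 10% ADC; washed, filtered 8 μm, frozen. 2 × 10⁵ CFU per well with twofold compound dilutions, 37 °C; day 7 Tween 80 plus Alamar blue, 16–24 h more, fluorescence ex 530/em 590. MIC = lowest concentration giving ≥90% fluorescence reduction versus bacterium-only controls; RFP, INH, TCA1 controls.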

HepG2 = assay: Cytotoxicity against human HepG2 cells assessed as reduction in cell viability measured after 48 hrs by MTT assay; assay type: cell-based; settings: HepG2, 48 h
In short: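 Threefold serial dilutions gave final concentrations of 64 to 0.26 μg/mL. After 48 h at 37 °C, monolayers were washed with warm HBSS and given fresh medium plus MTT for 4 h. Absorbance was read at 492 nm. IC₅₀ is the concentration giving 50% growth inhibition versus the untreated control.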

[2] = Selectivity index, ratio of IC50 for African green monkey Vero cells to MIC for antitubercular activity against Mycobacterium tuberculosis H37Rv; assay type: toxicity; settings: read-out: Selectivity Index
[3] = tested on: Mycobacterium tuberculosis; assay: Antimycobacterial activity against Mycobacterium tuberculosis H37Rv infected in mouse J774.1 cells assessed as reduction in bacterial colony forming units at 10 ug/ml incubated for 3 days (reference value: 5.52 +/- 0.18 log10CFU); assay type: functional; settings: dose 10 µg/ml; time 3 day
In short: (§2)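 Mouse J774A.1 macrophages infected with M. tuberculosis H37Rv, treated 3 days at final 10 or 5 μg/mL; rifampicin control at 5 μg/mL. Intracellular log10 CFU counted; Δlog10 CFU = untreated minus treated. Triplicate, at least three separate experiments.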

[4] = tested on: Mycobacterium tuberculosis; assay: Antimycobacterial activity against Mycobacterium tuberculosis H37Rv infected in mouse J774.1 cells assessed as change in bacterial colony forming units at 5 ug/ml incubated for 3 days; assay type: functional; settings: dose 5 µg/ml; time 3 day; in short: as §2
[5] = biological target: T1, Decaprenylphosphoryl-beta-D-ribose oxidase (Mycobacterium tuberculosis (strain ATCC 25618 / H37Rv)) (UniProt P9WJF1); assay: Non-covalent inhibition of DprE1 in Mycobacterium tuberculosis H37Rv measured after 7 days by microplate Alamar blue assay; settings: time 7.0 day; in short: as §1
T1 sequence (whole entry): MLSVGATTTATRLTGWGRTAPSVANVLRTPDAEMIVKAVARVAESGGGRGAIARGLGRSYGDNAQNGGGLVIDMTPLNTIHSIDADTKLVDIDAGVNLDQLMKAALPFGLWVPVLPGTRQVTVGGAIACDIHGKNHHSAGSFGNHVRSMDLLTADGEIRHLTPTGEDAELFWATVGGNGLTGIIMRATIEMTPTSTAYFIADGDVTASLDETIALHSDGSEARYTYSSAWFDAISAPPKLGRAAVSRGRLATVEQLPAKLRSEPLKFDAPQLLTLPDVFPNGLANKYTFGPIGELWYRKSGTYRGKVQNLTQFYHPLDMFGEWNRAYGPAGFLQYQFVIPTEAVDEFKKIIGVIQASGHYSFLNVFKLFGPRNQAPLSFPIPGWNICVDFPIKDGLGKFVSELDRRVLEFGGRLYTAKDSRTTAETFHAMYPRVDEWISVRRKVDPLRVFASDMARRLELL

[6] = tested on: Mycobacterium tuberculosis; assay: Antimycobacterial activity against Mycobacterium tuberculosis H37Rv infected in mouse J774.1 cells assessed as change in bacterial colony forming units at 10 ug/ml incubated for 3 days; assay type: functional; settings: dose 10 µg/ml; time 3 day; in short: as §2
[7] = tested on: Mycobacterium tuberculosis; assay: Antimycobacterial activity against Mycobacterium tuberculosis H37Rv infected in mouse J774.1 cells assessed as reduction in bacterial colony forming units at 5 ug/ml incubated for 3 days (reference value: 5.52 +/- 0.18 log10CFU); assay type: functional; settings: dose 5 µg/ml; time 3 day; in short: as §2
[8] = Stability in mouse hepatocytes assessed as parent compound remaining at 1 uM measured after 30 mins by LC-MS/MS analysis; assay type: ADME, cell-based, Hepatocyte; settings: 0.5 h
In short: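 Hepatocytes from male mice; metabolic stability measured as the amount of parent compound remaining. Concentrations after 30 min incubation were normalized to those at time zero.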

| SMILES | MIC [1] [µg/mL] | selectivity ratio [2] | Activity [3] [log10CFU] | Activity [4] [deltalog10CFU] | Activity [6] [deltalog10CFU] | Activity [7] [log10CFU] | further results |
| --- | --- | --- | --- | --- | --- | --- | --- |
| CCOC(=O)NC(=O)c1ccsc1NC(=O)c1cc(C(=O)N2CCCCC2)c[nH]1 | 137 (≈ 327 µM) |  |  |  |  |  |  |
| CCOC(=O)NC(=O)c1ccsc1NC(=O)c1ccc(C(=O)N2CCCCC2)s1 |  | > 457 |  |  |  |  | IC50 (HepG2): > 64 µg/mL |
| Cc1ccnc(NC(=O)c2ccsc2NC(=O)c2ccc(C(=O)N3CCCCC3)cc2)n1 | 0.03 (≈ 0.0667 µM) | > 27 |  |  |  |  |  |
| Cc1ccnc(NC(=O)c2ccsc2NC(=O)c2ccc(C(=O)N3CCCCC3)c(F)c2)n1 | > 32 |  |  |  |  |  |  |
| Cc1cnc(NC(=O)c2ccsc2NC(=O)c2ccc(C(=O)N3CCCCC3)cc2)s1 | 0.19 (≈ 0.418 µM) |  |  |  |  |  |  |
| CCOC(=O)NC(=O)c1ccsc1NC(=O)c1coc(C(=O)N2CCCCC2)c1 | 37 (≈ 88.2 µM) |  |  |  |  |  |  |
| CCOC(=O)NC(=O)c1ccsc1NC(=O)c1ccc(C(=O)N2CCCCC2)cc1 |  |  | 4.45 | 0.98 | 1.07 | 4.54 | IC50 (HepG2): > 64 µg/mL; MIC [5]: 0.055 µg/mL (≈ 0.128 µM) |
| Cc1cccc(NC(=O)c2ccsc2NC(=O)c2ccc(C(=O)N3CCCCC3)cc2)n1 | 15.5 (≈ 34.6 µM) |  |  |  |  |  |  |
| CCNC(=O)NC(=O)c1ccsc1NC(=O)c1ccc(C(=O)N2CCCCC2)cc1 | 0.47 (≈ 1.1 µM) |  |  |  |  |  |  |
| CCOC(=O)NC(=O)c1ccsc1NC(=O)c1ccc(C(=O)N2CCCCC2)c(F)c1 |  | > 4000 | 4.18 | 1.11 | 1.34 | 4.41 | IC50 (HepG2): > 64 µg/mL |
| CCOC(=O)NC(=O)c1ccsc1NC(=O)c1nc2ccccc2s1 |  | 66 | 4.36 | 0.11 | 1.16 | 4.91 | Stability [8]: 79.8% |
| CCCNC(=O)c1ccc(C(=O)Nc2sccc2C(=O)NC(=O)OCC)cc1 |  | > 320 |  |  |  |  |  |
| COC(=O)NC(=O)c1ccsc1NC(=O)c1ccc(C(=O)N2CCCCC2)cc1 | > 32 |  | 4.77 | 0.46 | 0.75 | 5.06 | IC50 (HepG2): > 64 µg/mL; MIC [5]: 0.12 µg/mL (≈ 0.289 µM) |
| CCOC(=O)NC(=O)c1ccsc1NC(=O)c1ccc(C(=O)NC2CCC(C)(C)CC2)cc1 | 0.04 (≈ 0.0848 µM) |  |  |  |  |  |  |
| COC(=O)NC(=O)c1ccsc1NC(=O)c1ccc(C(=O)N2CCCCC2)c(F)c1 | 1.94 (≈ 4.48 µM) |  | 4.59 | 0.77 | 0.93 | 4.75 | IC50 (HepG2): > 64 µg/mL |
| COC(=O)C1CCN(C(=O)c2ccsc2NC(=O)c2ccc(C(=O)N3CCCCC3)cc2)CC1 | > 32 |  |  |  |  |  |  |
| O=C(Nc1sccc1C(=O)Nc1nccc(C(F)(F)F)n1)c1ccc(C(=O)N2CCCCC2)cc1 | > 32 | > 320 | 4.54 | 0.93 | 0.98 | 4.59 |  |
| NC(=O)c1ccsc1NC(=O)c1ccc(C(=O)N2CCCCC2)cc1 | 0.2 (≈ 0.56 µM) |  |  |  |  |  |  |
